Screening results (PubChem)
Only some compounds are listed: those with a hit (about 2.1% of all), similar ones and a draw of the others.
ASAP1 GAP inh = inhibitors of human ASAP1 ArfGAP activity, primary screen, biochemical, fluorescence polarization; AID 624377, 2012; 360,000 tested, 0.19% active; Arf-GAP with SH3 domain, ANK repeat and PH domain-containing protein 1 (Homo sapiens), …; ASAP1-stimulated ARF1 GTP hydrolysis, GDP FP detection; inhibition, % at 16.5 µM; in the data active = inhibition above about 25%;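 note: 0% = vehicle with enzyme and substrate and 100% = no enzyme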
APOBEC3G inh = APOBEC3G DNA deaminase inhibitors, primary screen, biochemical, fluorescence, single-stranded DNA substrate, uHTS | recombinant A3G, ssDNA deamination FAM/TAMRA fluorescence | inhibition, % at 20 µM | 330,000 tested, 0.28% active | AID 493012, 2011;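 active = inhibition of at least 40% at 20 µM, with no more than 30% in the related APOBEC3A deaminase screen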;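 note: plate controls were DMSO wells with A3G for no effect and wells lacking A3G enzyme for full effect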
Target sequence (Q9HC16 whole entry, looked up): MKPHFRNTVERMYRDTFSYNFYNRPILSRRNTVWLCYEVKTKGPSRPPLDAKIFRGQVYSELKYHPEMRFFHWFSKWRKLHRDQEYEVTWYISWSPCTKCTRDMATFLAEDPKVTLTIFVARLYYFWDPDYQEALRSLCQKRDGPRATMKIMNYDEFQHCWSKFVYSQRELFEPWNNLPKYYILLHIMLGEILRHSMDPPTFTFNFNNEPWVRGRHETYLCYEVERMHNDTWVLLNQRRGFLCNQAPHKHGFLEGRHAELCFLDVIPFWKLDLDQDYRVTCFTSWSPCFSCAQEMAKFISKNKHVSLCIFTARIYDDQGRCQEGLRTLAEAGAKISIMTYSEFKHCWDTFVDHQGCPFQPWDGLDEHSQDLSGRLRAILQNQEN
C2C12 statin = suppressors of statin myotoxicity in C2C12 myotubes, primary screen, cell-based, single point, plate reader. C2C12 myotubes + simvastatin, ATP luminescence, 48 h; scaled: DMSO 0, geranylgeraniol control 100. rescue of ATP level, % at 7.49 µM. 330,000 tested, 0.78% active;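 active = mean ATP rescue above about 67%, or every replicate alone reaching that limit, limit read from the data, passing the limit was not always enough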;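 note: myotubes were challenged with 10 µM simvastatin during compound exposure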
ARFGAP1 inhibitor = inhibitors of rat ARFGAP1 GAP activity, primary screen, biochemical, fluorescence polarization, GDP tracer; inhibition, % at 16.5 µM; ADP-ribosylation factor GTPase-activating protein 1 (Rattus norvegicus), Q62848; 360,000 tested, 0.26% active; Arfgap1-stimulated ARF1 GTP hydrolysis, GDP FP detection;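 active = inhibition above a per-plate limit, mean inhibition of low control wells plus 3 SD, cut at about 25% in these data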;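 note: 0% = DMSO wells with enzyme and 100% = wells lacking Arfgap1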
Target sequence (Q62848 1-136 limits assumed): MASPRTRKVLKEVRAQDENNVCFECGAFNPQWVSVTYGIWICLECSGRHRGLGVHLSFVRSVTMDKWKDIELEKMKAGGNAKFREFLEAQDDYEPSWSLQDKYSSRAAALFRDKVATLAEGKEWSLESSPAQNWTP
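Material: truncated rat Arfgap1 GAP domain; Incubation: compound-enzyme preincubation 20 min, reaction 120 min, detection 60 min, 25 °C; Read-out: percent inhibition of Arfgap1-stimulated GTP hydrolysis; Technique: FP, GDP Alexa 633 tracer displaced from anti-GDP antibody, 620/688 nm; Controls: No-Arfgap1 wells (100%) versus DMSO full-reaction wells (0%); Replication: single well per compound.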
A3A deaminase = APOBEC3A ssDNA deaminase inhibitors, primary screen, selectivity assay for APOBEC3G inhibitor project, biochemical, FAM/TAMRA oligo cleavage fluorescence | DNA dC->dU-editing enzyme APOBEC-3A (Homo sapiens), P31941 | recombinant A3A, FAM/TAMRA ssDNA deamination fluorescence | inhibition, % at 20 µM | AID 493011, 2011 | 330,000 tested, 0.41% active;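 active = at least 40% inhibition at 20 µM here, with at most 30% in a related deaminase screen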;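 note: plate controls were A3A with DMSO for no effect and wells lacking A3A enzyme for full effect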
Mot1-301 SUMO = yeast Mot1-301 growth rescue at high temperature, primary screen, SUMOylation pathway inhibitor project, S. cerevisiae, ATP luminescence, 38.5C. S. cerevisiae Mot1-301 growth rescue; percent above DMSO median, 100 means doubled. growth rescue, % at 18.8 µM. 320,000 tested, 1% active. AID 2716, 2010;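 active = every valid replicate shows activation above 250% relative to neutral control wells; inactive = the rest, any valid replicate at or below 250%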;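 note: OY570 slx delta 5 strain wells were the positive control but not used for scaling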
APOBEC3G confirm = APOBEC3G deaminase inhibitor retest, confirmation, biochemical, fluorescence, single-stranded DNA substrate, single concentration | shares compounds with APOBEC3G inh | inhibition, % at 20 µM | recombinant A3G ssDNA deaminase, UDG/FAM-TAMRA fluorescence | AID 493152, 2011 | 890 tested, 72% active;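 active = inhibition reaching a set limit in any replicate at 20 µM, the limit being 80% of the first screen's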
UDG ctr A3G = E. coli UDG inhibitors, confirmation, counter-screen for APOBEC3G inhibitor project, biochemical, single concentration, fluorescence, FAM/TAMRA oligo. shares compounds with APOBEC3G inh. UDG counterscreen. inhibition, % at 20 µM. 710 tested, under 10 active. AID 504715, 2011;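 active = compounds giving 40% or more inhibition at 20 µM in any one of the three replicates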;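 note: plate controls were DMSO wells with UDG and oligo for no effect and DMSO wells lacking both for full effect; inhibitors lower the FAM signal released by uracil excision and alkaline cleavage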
ASAP1 inh confirm = ASAP1 GAP activity inhibitors, confirmation, biochemical, fluorescence polarization, human, triplicate | shares compounds with ASAP1 GAP inh | 620 tested, 37% active | inhibition, % at 16.5 µM | ASAP1-stimulated Arf1 GTPase, GDP fluorescence polarization | AID 624431, 2012;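 active = mean inhibition over triplicates exceeds the hit threshold derived for the earlier primary screening run, cut at about 25% in these data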
ARFGAP1 confirm = ARFGAP1 inhibitor hit confirmation, biochemical, fluorescence polarization, triplicate. ARFGAP1-stimulated ARF1 GTP hydrolysis, GDP tracer FP. inhibition, % at 16.5 µM. AID 651608, 2012. 890 tested, 30% active. shares compounds with ARFGAP1 inhibitor;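 active = average inhibition over triplicates above the hit cutoff set in the earlier primary screen, cut at about 25% in these data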;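 note: 0% = Arfgap1 plus ARF1-GTP with DMSO and 100% = wells lacking Arfgap1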
An asterisk follows results filed as active; . = no result shown.

SMILES	ASAP1 GAP inh	APOBEC3G inh	C2C12 statin	ARFGAP1 inhibitor	A3A deaminase	Mot1-301 SUMO	ASAP1 inh confirm	others
CC=Cc1ccc2n(c1=O)C[C@@H]1[C@@H](CO)[C@H](C(=O)OC)[C@H]2N1CC1CCOCC1 (mixture of isomers)	.	.	0	.	.	.	.
C/C(=N\Nc1cccc2ccccc12)c1c(O)n(Cc2ccccc2)c(=O)[nH]c1=O	0	41*	.	0	-7	55	.	APOBEC3G confirm=16;UDG ctr A3G=-5
CCOCCCn1c(N)c(C(=O)Nc2sc3c(c2C(=O)OC)CCCC3)c2nc3ccccc3nc21	34*	-10	-2	25*	-3	3	14	ARFGAP1 confirm=4
Nc1c2c(nc3ccccc13)CCN(Cc1ccccc1)C2	3	-8	-13	-8	-4	-17	.
CN(C)C(=O)OCc1n(C)cc[n+]1C	1	-5	.	4	-2	-12	.
COCCCn1c(N)c(C(=O)NCCC(C)C)c2nc3ccccc3nc21	27*	-6	-2	23	-2	13	9
COC(=O)[C@H]1[C@H](CO)[C@H]2Cn3c(cccc3=O)[C@@H]1N2C(=O)C1CCC1	.	.	22	.	.	.	.
Nc1c(C(=O)NCc2ccco2)c2nc3ccccc3nc2n1Cc1ccc(F)cc1	32*	14	1	0	2	-19	14
O=C1CC[C@@]2(O)[C@H]3Cc4ccc(O)c5c4[C@@]2(CCN3CC2CC2)C1O5 (stereo not given in full)	-1	.	.	-7	.	.	.
COC(=O)[C@H]1[C@H](CO)[C@H]2Cn3c(ccc(/C=C/c4ccccc4)c3=O)[C@@H]1N2Cc1ccccc1F	.	.	5	.	.	.	.
COC(=O)[C@H]1[C@H](CO)[C@H]2Cn3c(cccc3=O)[C@@H]1N2Cc1nccs1	.	.	36	.	.	.	.
Nc1cc2nc3ccccc3nc2cc1N	3	48*	-3	-1	18	-4	.	APOBEC3G confirm=25*;UDG ctr A3G=0
O=C(O)[C@@H]1[C@@H](CO)[C@@H]2Cn3c(ccc(C4=CCCCC4)c3=O)[C@H]1N2CCc1ccccc1	.	.	-34	.	.	.	.
COc1cc2c(cc1OC)-c1c3c(cc4c1[C@@H](C2)N(C)CC4)OCO3	12	45*	23	-13	26	-10	.	APOBEC3G confirm=24
CC[n+]1c(/C=C/N(C)c2ccccc2)sc2ccc(Cl)cc21	3	-1	-277	-3	-3	89	.
COc1ccc(-c2ccc3n(c2=O)C[C@@H]2[C@@H](CO)[C@H](C(=O)O)[C@H]3N2C(=O)c2ccccc2F)cc1	.	.	6	.	.	.	.
COC(=O)[C@@H]1[C@@H](CO)[C@@H]2Cn3c(ccc(C4=CCCC4)c3=O)[C@H]1N2S(=O)(=O)c1cn(C)cn1	.	.	-9	.	.	.	.
NC(N)=Nc1ccc2[nH]c3c(c2c1)C[C@@]1(O)[C@H]2Cc4ccc(O)c5c4[C@@]1(CCN2CC1CC1)[C@H]3O5	.	84*	2	.	16	251	.	APOBEC3G confirm=97*;UDG ctr A3G=-1
CCCC12CN3CCN(CC(C3)/C1=N\NC(=O)c1ccncc1)C2	-3	3	-2	-2	0	-2	.
CCCNC(=O)[C@H]1[C@H](CO)[C@H]2Cn3c(cccc3=O)[C@H]2N1C	.	.	7	.	.	.	.
CCn1c(NN=O)nc2ccccc21	-18	58*	-15	1	-1	-1	.	APOBEC3G confirm=14;UDG ctr A3G=-1
COC(=O)C[C@H]1CC[C@@H]2NC[C@@H](O)COC[C@H]2O1	.	.	-3	.	.	.	.
O=C1C2CCCN2C(c2cccs2)N1c1ccccn1 (stereo not given)	-2	89*	4	-8	0	4	.	APOBEC3G confirm=16;UDG ctr A3G=-3
O=C(O)c1cccc2c1NC(C(=O)O)C1CC(Sc3ccccc3[N+](=O)[O-])C(Cl)C21 (stereo not given)	59*	.	14	35*	.	-5	61*	ARFGAP1 confirm=87*
CC[n+]1c(/C=C/C=C/c2ccc(N(C)C)cc2)sc2ccccc21	98*	-13	.	107*	-2	-43	123*	ARFGAP1 confirm=159*
CCN1[C@@H]2Cn3c(ccc(-c4cccc(OC)c4)c3=O)[C@H]1[C@@H](C(=O)OC)[C@@H]2CO	.	.	-7	.	.	.	.
CN(C)c1ccc(/C=C/C=C/c2sc3ccccc3[n+]2C)cc1	80*	-6	.	92*	0	-8	109*	ARFGAP1 confirm=127*
CCN1C(=O)C(=C/C=C/c2ccco2)C(=O)N(CC)C1=S	28*	46	.	-2	70	-21	22
CCC(C)C1NC(=O)C(NC(=O)C(CC(C)C)N(C)C(=O)C2CCCN2C(=O)C(C)O)C(C)OC(=O)C(Cc2ccc(OC)cc2)N(C)C(=O)C2CCCN2C(=O)C(CC(C)C)NC(=O)[C@H](C)C(=O)[C@H](C(C)C)OC(=O)CC1O (stereo not given in full)	27*	.	.	5	.	.	3
CN(C)c1ccc(/C=C/c2cc[n+](C)c3ccccc23)cc1	44*	.	-58	37*	.	.	51*	ARFGAP1 confirm=49*
